Assay results of several laboratories.
Protocols differ between the studies behind these lines.
MAP2K5: Dual specificity mitogen-activated protein kinase kinase 5 (MAP2K5, Homo sapiens, UniProt Q13163)

SMILES	target	assay	conditions	measurement	result
C#Cc1n[nH]c2c(-c3cn(C(C)c4ccccn4)c(=O)[nH]c3=O)cc(F)cc12 (centres unmarked)	Fibroblast growth factor receptor 1 (FGFR1, Homo sapiens, UniProt P11362)	enzyme activity, inhibitor	1 µM	inhibition	3.8%
Nc1ncc(-c2nc(N3CCOCC3)nc(N3CCOCC3)n2)c(C(F)F)n1	MAP2K5	binding, competition with immobilised ligand	10 µM	remaining binding	39%
CO[C@H]1/C=C/O[C@@]2(C)Oc3c(C)c(O)c4c(O)c(c(/C=N/N5CCN(C6CCCC6)CC5)c(O)c4c3C2=O)NC(=O)/C(C)=C\C=C\[C@H](C)[C@H](O)[C@@H](C)[C@@H](O)[C@@H](C)[C@H](OC(C)=O)[C@@H]1C	dppA (Mycobacterium tuberculosis, UniProt I6X811)	thermal stability	100 µM	ΔTm	> 1.5 °C
Sc1ncnc2nc[nH]c12	Replicase polyprotein 1a, main protease (Severe acute respiratory syndrome-related coronavirus, UniProt P0C6U8)	enzyme activity, inhibitor	200 µM	remaining activity	49%
CCN(CC)CCCC[C@H](NC(=O)[C@H](CC(C)C)NC(=O)[C@H](C)NC(=O)[C@H](Cc1ccccc1)NC(=O)c1ccc(C(C)(C)C)cc1)C(=O)N[C@@H](CO)C(=O)OC	Melanocortin receptor 4 (MC4R, Homo sapiens, UniProt P32245)	ligand displacement, radioligand	10 µM	remaining binding	84%
COc1ncccc1-c1cnn2ccc(N3CCN(C(=O)OC(C)C)CC3)nc12	Peripheral plasma membrane protein CASK (CASK, Homo sapiens, UniProt O14936)	binding, competition with immobilised ligand	1 µM	remaining binding	93%
Cc1nn(C)cc1-c1nc2c(N3CCN(Cc4ccc(Cl)cc4)CC3)c(Cl)cnc2[nH]1	MAP2K5	binding, competition with immobilised ligand	1 µM	remaining binding	58%
CN1CC[C@@]2(C)c3cc(OC(=O)Nc4ccccc4)ccc3N(C)[C@@H]12	Muscarinic acetylcholine receptor M5 (CHRM5, Homo sapiens, UniProt P08912)	ligand displacement, radioligand	10 µM	inhibition	6.5%
